RORA act – activators of human nuclear receptor RORA | activation, % at 10 µM | P35398 | CHO-K1 Gal4-RORA LBD luciferase reporter, luminescence; percent increase over mock-subtracted basal signal | 1.5% of 65,000 active;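 active = activation above the mean of all tested compounds plus 3 SD, cut at about 49% in these data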;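 note: 0% = DMSO-treated RORA cells and 100% = added signal equal to DMSO minus mock-transfected cells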
Target sequence (P35398 whole entry, looked up, the tested form may be a part): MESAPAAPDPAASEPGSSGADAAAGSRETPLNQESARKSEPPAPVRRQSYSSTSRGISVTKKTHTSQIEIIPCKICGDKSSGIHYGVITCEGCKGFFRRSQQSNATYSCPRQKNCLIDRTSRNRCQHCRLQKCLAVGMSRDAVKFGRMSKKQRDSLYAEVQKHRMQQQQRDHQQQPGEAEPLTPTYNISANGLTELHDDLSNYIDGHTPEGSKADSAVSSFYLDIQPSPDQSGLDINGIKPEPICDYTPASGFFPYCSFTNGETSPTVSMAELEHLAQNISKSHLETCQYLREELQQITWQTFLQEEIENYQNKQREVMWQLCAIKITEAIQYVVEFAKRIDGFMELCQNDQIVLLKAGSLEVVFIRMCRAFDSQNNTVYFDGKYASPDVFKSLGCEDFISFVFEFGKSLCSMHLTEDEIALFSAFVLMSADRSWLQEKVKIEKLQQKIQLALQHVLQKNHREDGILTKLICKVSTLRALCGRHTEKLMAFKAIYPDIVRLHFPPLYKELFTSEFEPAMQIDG
MT1-MMP txn act – activates MT1-MMP transcription; HT1080 MT1-MMP promoter luciferase reporter, luminescence, overnight; stronger effect = higher value; activation factor at 10 µM; 0.16% of 86,000 active;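 active = activation factor of at least 2 for MT1-MMP transcription at 10 µM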
TNAP act mid DEA – activators of human TNAP at intermediate phosphate acceptor | 64,000 tested, under 10 active | activation factor at 20 µM | purified TNAP, CDP-star luminescence, 100 mM DEA, 30 min; stronger effect = higher value; scale: 0 levamisole-inhibited, 1 vehicle-only enzyme | P05186;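 active = activation factor of at least 2 at 20 µM, relative to controls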
MMP-13 inhibitor – blocks human MMP13 activity. MMP-13 fTHP FRET cleavage, Mca fluorescence. inhibition, % at 4 µM. 0.07% of 65,000 active;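 active = inhibition above the mean of compound-free control plate wells plus 3 SD, cut at about 14% in these data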;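 note: 0% = DMSO wells and 100% = wells with reference MMP-13 inhibitor after basal subtraction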
SF-1 act – activates the human nuclear receptor SF-1; Q13285; CHO-K1 Gal4-SF-1 LBD luciferase reporter; % increase over DMSO SF-1-specific signal; activation, % at 10 µM; 1.9% of 65,000 active;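 active = activation above the mean activation of all tested compounds plus 3 SD, cut at about 50% in these data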
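Test system: transient Gal4-SF-1 LBD reporter, CHO-K1; Amount: 4,000 CHO-K1 cells per well; Doses: 10 µM only; Timing: compound exposure 20 h at 37 °C; Signal: luciferase light emission; Read-out basis: percent activation relative to DMSO median and mock-transfected background; Control set: DMSO negative control and −SF1 background wells; Replicates: one test per compound.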
An asterisk follows results filed as active; nt = not tested or not shown. This is a sample that favours compounds with a hit; in the whole collection about 2.1% have one here.

SMILES	RORA act	MT1-MMP txn act	TNAP act mid DEA	MMP-13 inhibitor	SF-1 act
COc1ccc(-c2cn3ccc4ccccc4c3n2)cc1	nt	2.5*	nt	nt	nt
Cc1nn(CC#N)c(=O)n1-c1ccc(F)cc1	nt	1.1	nt	nt	nt
CCOCCCNc1nc2ccccc2[nH]1	12.5	1.1	0.9	4.5	7.0
CCCc1nc(NCC2CCCO2)c2nnn(Cc3ccccc3)c2n1 (configuration not stated)	nt	1.4	nt	nt	nt
COc1cc(C(=O)Nc2ccc3c(c2)OCO3)ccc1-n1cnnn1	-7.9	1	0.9	-1.6	-0.3
COC(=O)c1ccc(C(NC(=O)OCc2ccccc2)/C(F)=C/[C@@H](C)C(=O)Nc2ccc(OC)cc2)cc1 (some centres not stated)	nt	1.2	nt	nt	nt
CC(C)CC1NC(=O)N(CC(=O)c2ccc3c(c2)OCCO3)C1=O (configuration not stated)	57.4*	1.2	0.9	-1.4	83.9*
O=C(C1COc2ccccc2O1)N1CCc2ccccc21 (configuration not stated)	30.2	1.5	1	0.4	54.0*
Cc1cccc(NC(=O)c2sc3nc(-c4ccccc4)cn3c2C)n1	31.6	1.3	nt	-9.2	11.3
Cc1ccc(C2=[N+]([O-])C3(CCCCC/C3=N\NC(N)=S)N(O)C2(C)C)o1 (configuration not stated)	nt	1.1	nt	nt	nt
COc1ccc(-c2cn3c(C)c(C(=O)NC(C)(C)C)sc3n2)cc1	56.0*	1.8	1	-10.4	47.9
c1ccn2cc(CSc3nnc4ccccn34)nc2c1	56.8*	1.6	1	-1.7	57.6*
Cc1ccccc1Nc1nn2c(=O)c3ccccc3nc2s1	42.8	1.4	0.8	0.8	72.9*
COc1nc(-c2ccccc2)ccc1-c1noc(COc2ccccc2)n1	-10.1	1	0.9	1.2	-11.0
COc1ccc(C2C(=O)N(CCc3ccccc3)CC(=O)N2C2CCCCC2)cc1 (configuration not stated)	nt	1.1	nt	nt	nt
C=CCNC(=O)c1cc(-c2ccc(Br)cc2)on1	61.1*	1.7	1.1	2.1	35.7
Clc1nc2sccn2c1/C=N/n1cnc2ccccc21	52.3*	1.2	1	1.6	39.8
CCOc1ccc(-c2nc(C#N)c(NCC3CCCO3)o2)cc1 (configuration not stated)	nt	1.1	nt	nt	nt
Nc1cc(C2CCCC2)nn1-c1ccccc1	61.6*	1.5	0.9	-1.1	49.2
COc1cccc2c(=O)c(SC(F)(F)C(F)C(F)(F)F)c(C)[nH]c12 (configuration not stated)	45.9	1.6	1	-141.7	50.7*
O=C(O)c1ccc(Cl)c(S(=O)(=O)NCc2ccco2)c1	-17.1	1.7	0.9	-1.0	1.5
COC(=O)[C@H]1C[C@@H]1[C@H](NS(=O)(=O)c1ccc(-c2ccccc2)cc1)c1ccccc1	nt	1.2	nt	nt	nt
COc1ccc(CC(NC(C)=O)C(=O)NC2CCN(c3c4c(nc5ncnn35)CCC4)CC2)cc1 (configuration not stated)	-5.8	1.2	0.9	-2.4	-9.9
CCn1c(C)nc2cc(C(=O)OC(C(F)(F)C(F)F)C(F)(F)C(F)F)ccc21	-12.1	2.2*	0.9	-3.6	-23.2
COc1ccc(OC)c(N(CC(N)=O)S(=O)(=O)c2ccc(OC)c(OC)c2)c1	nt	1	nt	nt	nt
SMILES	RORA act	MT1-MMP txn act	TNAP act mid DEA	MMP-13 inhibitor	SF-1 act
COc1ccc(CCNC(=O)c2nnn(-c3cccc(C)c3)c2N)cc1OC	nt	1.1	nt	nt	nt
COc1ccc(-c2cc(-c3ccc(OC)c(OC)c3)n[nH]2)c(O)c1	nt	2*	nt	nt	nt
COc1ccc(CNC(=O)[C@H](C)[C@H]2C[C@]2(C)[C@H](NC(=O)OCc2ccccc2)c2ccccc2)cc1OC	nt	1.2	nt	nt	nt
CCCC(=O)Nc1ccc(NC(=O)c2cccc(OC)c2)nc1	44.5	1.5	0.9	-0.4	60.4*
CCCCn1cnc2c(cnn2-c2ccc(F)cc2)c1=O	33.6	nt	0.9	0.3	43.0
Cn1cc(-c2nnc(-c3ccccc3)o2)c2ccccc21	nt	2.3*	nt	nt	nt
CCCn1c(-c2cccs2)nc2nc3ccccc3nc21	nt	1.1	nt	nt	nt
CCOc1ccc2c(c1)C(c1ccccc1)=NNC(c1ccccc1)=N2	nt	1.2	nt	nt	nt
Cc1ccc(-c2cc(-c3cccc(F)c3)n[nH]2)c(O)c1	68.4*	1.8	1	-0.6	52.6*
CC(=O)N1C2(C=CC1(C)C(=O)NCCN1CCOCC1)CCCCC2 (configuration not stated)	nt	1.2	nt	nt	nt
COc1ccc(-c2noc(-c3ccc(Cl)cc3)n2)cc1	48.7*	1.2	0.9	-0.3	28.3
CCC(=O)N1CCn2c1nc1ccccc12	nt	1.1	nt	nt	nt
Cc1ccc(O)c(-c2cc(-c3cccc(F)c3)n[nH]2)c1	nt	2.1*	nt	nt	nt
Cn1c(SCC(=O)c2ccc(F)cc2)nnc1-c1cnccn1	20.2	2.8*	1	1.5	14.7
Cc1ccc(-n2c(C)nc3oc4ccccc4c(=O)c3c2=O)cc1	68.1*	2.2*	0.9	2.6	17.8
COC(=O)c1ccc(C(NC(=O)OCc2ccccc2)/C(I)=C/[C@@H](C)C(=O)NCCc2c[nH]c3ccccc23)cc1 (some centres not stated)	nt	1.1	nt	nt	nt
CCOC(=O)C1CCCN(c2ncnc3c2cnn3-c2ccc(OC)cc2)C1 (configuration not stated)	41.5	1.2	0.9	-19.5	58.0*
CC(NC(=O)CCC1COc2ccccc2O1)c1ccccc1 (configuration not stated)	nt	1.1	nt	nt	nt
CCCc1ccc(OCc2ccc(C(=O)N3CCN(c4ccccn4)CC3)o2)c(OC)c1	49.7*	1.3	0.9	-1.8	5.0
COc1ccc(Nc2nc(C)c3ccccc3n2)cc1	55.1*	2.1*	0.9	-1.9	98.7*
CN(C)/C=C1\C(=O)Nc2ccccc21	nt	1.3	nt	nt	nt
Cc1[nH]c2ccc(F)cc2c(=O)c1SC(F)(F)C(F)C(F)(F)F (configuration not stated)	-15.9	1.2	0.9	-5.5	13.0
O=C(Nc1nc2c(s1)CCCC2)c1cc2n(n1)C(C(F)(F)F)CC(C1CC1)N2 (configuration not stated)	117.5*	1.7	1	7.9	55.7*
Cc1ccccc1-c1nnc(-c2ccccc2)o1	1.9	1.4	0.9	-14.2	46.2
Cn1cc(Br)c(C(=O)N2CCN(c3cccc(Cl)c3)CC2)n1	nt	1.2	nt	nt	nt
CCCC[C@@H]1C[C@H]1C(NC(=O)c1cccs1)c1ccc(-c2ccccc2)cc1 (some centres not stated)	nt	1.3	nt	nt	nt
Cn1c(=O)c(C(=O)Nc2cnccn2)c(O)c2ccccc21	52.5*	1.6	0.9	4.2	28.8
